Results as given in article PMC4207532 (Journal of Medicinal Chemistry, 2014).
Values joined by “and” are separate entries in the source; they are usually repeats but may differ in a detail not shown here. Equal values may be shown once. “Also recorded” adds a separate entry of the source.

Experiments:
[1] = in CH3OH; cited from earlier work
[2] = Absorption spectra in CH3OH; format: physicochemical
[3] = Steady-state fluorescence in CH3OH; format: physicochemical; conditions: excitation at 532 nm; for Quantum yield for fluorescence ΦFL: 3 as standard, ±SD
Summary of the method: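 Steady-state emission spectra recorded in CH3OH on a spectrofluorometer with 532 nm excitation. Quantum yield determined relative to a reference rhodamine dye in CH3OH (ΦFL = 0.93).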

[4] = Singlet oxygen yield from 1O2 luminescence at 1270 nm; format: physicochemical; conditions: air-saturated CH3OH; ±SD
Summary of the method: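 Air-saturated CH3OH solutions in quartz cuvettes. Excitation by 532 nm second harmonic of a nanosecond-pulsed Nd:YAG laser (20 Hz) for time-resolved 1O2 luminescence decay at 1270 nm. Emission collected at 90° through a 950 nm long-pass filter onto an NIR-detector spectrometer. Steady-state NIR emission spectra used a 532 nm diode-pumped solid-state laser.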

[5] = tested on: Colo-26 cells; assay: Uptake in Colo-26 cells with and without verapamil by flow cytometry; format: cell-based, murine; conditions: for Uptake relative to the corresponding thioamide derivative: Colo-26 cells, Figure 2; for Increase in uptake in the presence of VER: 0.5 μM dye, 1 h, with vs without 100 μM verapamil, mean fluorescence
Summary of the method: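 Colo-26 cells exposed 1 h to 0.5 μM dye with or without 100 μM verapamil, then analysed by flow cytometry with 561 nm excitation and 710 nm emission. Mean cellular fluorescence compared between conditions; error bars SD.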

[6] = tested on: Colo-26 cells; assay: Phototoxicity toward Colo-26 cells with tunable dye laser; format: cell-based, murine; conditions: for Phototoxicity (in words): 0.15 μM, 5.0 J cm^–2 of laser light; for LD50/EC50 (laser, 1.0 J cm^–2): dark LD50 over EC50 with 1.0 J cm^–2 of laser light
[7] = biological target: P-gp (Homo sapiens, UniProt P08183); assay: P-gp transport and cell association in MDCKII-MDR1 monolayers; format: in vitro ADME; conditions: dog, MDCK-MDR1
[8] = tested on: P-gp; assay: as above; format: in vitro ADME; conditions: dog, MDCK-MDR1, with 24 (LSN 335984), 5 μM
[9] = tested on: Colo-26 cells; assay: Combination PDT and doxorubicin in Colo-26 cells; format: cell-based, murine; conditions: for Synergy with Dox upon irradiation (in words): 0.15 μM dye, various Dox concentrations, 1.0 J cm^–2 laser light; for Phototoxicity (in words) in the absence of Dox: 0.15 μM, 1.0 J cm^–2 of 613 nm (15b, 17b) or 611 nm (16b, 18b) laser light, relative to dark controls; for Surviving fraction of the combination vs single treatments (in words) / Surviving fraction: 0.15 μM photosensitizer, 1.0 J cm^–2 of 611 nm light; for Surviving fraction of the combination vs single treatments (in words): 0.5 μM Dox; for Surviving fraction: 1.0 μM Dox; for Dox-only concentration giving the same surviving fraction as the combination: combination: 0.15 μM photosensitizer, 0.05 μM Dox, 1.0 J cm^–2 of light
Summary of the method: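 Colo-26 cells were seeded at 10 000/well and grown 24 h in RPMI 1640 with 10% FBS. Dye at 0.15 μM (ethanol stock) plus Dox at 0.005–5.0 μM were added together as 10× medium solutions, alongside single-agent wells. After 1 h dark, wells were kept dark or laser-irradiated at λmax (±2 nm), 3.2 mW cm–2, to 1 J cm–2. Fresh medium, 48 h at 37 °C, 5% CO2. SRB assay read at 570 nm; six replicates, ±SD, pairwise […].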

[10] = Photostability under continuous illumination; format: physicochemical
Summary of the method: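 Dye in 10% CH3OH/pH 7.4 buffer under continuous tungsten-source illumination at 50 mW cm–2. Loss of dye chromophore was followed as a function of delivered fluence and treated as first-order, giving the fluence for half-loss.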

[11] = tested on: isolated P-gp; conditions: ref 7−9; cited from earlier work
[12] = tested on: P-gp; conditions: 5 μM; cited from earlier work
[13] = tested on: mitochondria of Colo-26 cells; assay: Colocalization by ImageStream flow cytometry; format: cell-based, murine; conditions: Colo-26 cells incubated with both agents; ±SD
Summary of the method: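 Colo-26 cells (5 × 10^5 in 0.5 mL medium) co-incubated 15 min with MitoTracker Green and MitoTracker Red. Cells were then centrifuged, and medium replaced with Hanks PBS. Resuspended cells kept on ice and imaged by ImageStream (480–560 and 642–745 nm channels; MTG excited at 488 nm). Per-cell similarity was a log-transformed Pearson correlation of spatially correlated pixel intensities over the whole cell, averaged over 1300 cells.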

[14] = 350–800 nm light at 50 mW cm^–2, 10% CH3OH in pH 7.4 buffer

Sequence of P-gp (Homo sapiens, UniProt P08183) (P08183 whole entry): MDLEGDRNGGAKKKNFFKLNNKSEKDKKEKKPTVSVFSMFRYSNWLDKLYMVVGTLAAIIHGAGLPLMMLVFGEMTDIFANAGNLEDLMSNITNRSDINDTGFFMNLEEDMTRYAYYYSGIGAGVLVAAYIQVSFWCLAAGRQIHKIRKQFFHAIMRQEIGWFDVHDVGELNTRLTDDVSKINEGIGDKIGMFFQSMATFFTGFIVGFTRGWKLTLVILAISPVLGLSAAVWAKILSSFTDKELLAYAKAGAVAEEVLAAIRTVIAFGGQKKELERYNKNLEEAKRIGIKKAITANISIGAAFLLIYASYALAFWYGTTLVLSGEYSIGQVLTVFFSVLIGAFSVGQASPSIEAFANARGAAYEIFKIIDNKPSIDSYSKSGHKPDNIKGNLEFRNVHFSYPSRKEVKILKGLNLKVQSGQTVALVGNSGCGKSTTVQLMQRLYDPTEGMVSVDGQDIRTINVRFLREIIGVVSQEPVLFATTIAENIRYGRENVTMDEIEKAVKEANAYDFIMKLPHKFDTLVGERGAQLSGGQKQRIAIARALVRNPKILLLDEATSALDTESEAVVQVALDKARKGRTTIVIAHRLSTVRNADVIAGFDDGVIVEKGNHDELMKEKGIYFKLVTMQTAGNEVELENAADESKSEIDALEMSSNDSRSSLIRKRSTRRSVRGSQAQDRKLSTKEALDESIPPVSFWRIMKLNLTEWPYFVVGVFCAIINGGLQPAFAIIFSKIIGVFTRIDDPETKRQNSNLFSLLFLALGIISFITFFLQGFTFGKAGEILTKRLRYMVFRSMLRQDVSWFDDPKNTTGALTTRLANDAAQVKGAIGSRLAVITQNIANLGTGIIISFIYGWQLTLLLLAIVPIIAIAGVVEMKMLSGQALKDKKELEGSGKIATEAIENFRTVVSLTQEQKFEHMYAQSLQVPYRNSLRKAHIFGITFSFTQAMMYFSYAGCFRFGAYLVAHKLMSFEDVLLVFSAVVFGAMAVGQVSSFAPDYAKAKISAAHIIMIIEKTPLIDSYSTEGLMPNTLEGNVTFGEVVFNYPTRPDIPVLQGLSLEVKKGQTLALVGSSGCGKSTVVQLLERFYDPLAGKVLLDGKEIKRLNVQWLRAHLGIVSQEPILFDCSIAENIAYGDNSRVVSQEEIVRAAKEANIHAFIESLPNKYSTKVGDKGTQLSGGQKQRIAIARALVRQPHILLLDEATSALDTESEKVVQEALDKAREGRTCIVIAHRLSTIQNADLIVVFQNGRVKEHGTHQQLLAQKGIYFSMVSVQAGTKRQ

Molecule	Absorption maximum λmax [2] [nm]	Molar extinction coefficient ε [2]	Fluorescence emission maximum λFL [3] [nm]	Quantum yield for fluorescence ΦFL [3]	Quantum yield for the generation of singlet oxygen Φ(1O2) [4]	LD50/EC50 (laser, 1.0 J cm^–2) [6]	Synergy with Dox upon irradiation (in words) [9]	Phototoxicity (in words) in the absence of Dox [9]	other results
CC/N=c1\cc2oc3cc(NCC)c(C)cc3c(-c3ccccc3C(=O)OCC)c-2cc1C [compound 3, rhodamine 6G]	–	–	–	–	–	–	–	–	Quantum yield for fluorescence ΦFL (standard) [1]: 0.93
CN1CCC(C)(C)c2cc3c(-c4ccc(C(=O)N5CCCCC5)s4)c4ccc(=[N+](C)C)cc-4[se]c3cc21.[Cl-] [17b, 9-(5-(Piperidylcarbamoyl)thiophen-2-yl) Selenorhodamine]	609	8.73 × 10^4 M^–1 cm^–1	634	0.009 ± 0.001	0.48 ± 0.03	26	No synergy; also recorded: do not show significant synergistic effects	no significant phototoxicity	Uptake relative to the corresponding thioamide derivative [5]: 40–50%; Phototoxicity (in words) [6]: little if any phototoxicity; EC50 ([6]; Mus musculus, 48 h, read-out: EC50 (λmax ± 2 nm), 0.5 J cm^–2): > 500 nM; Papp A→B at 1 h, 5 μM [7]: 0.09 ± 0.03 ×10⁻⁶ cm/s; Papp B→A at 1 h, 5 μM [7]: 16.4 ± 0.4 ×10⁻⁶ cm/s; efflux ratio at 1 h, 5 μM [7]: 182; Papp A→B at 1 h, 5 μM [8]: 0.1 ± 0.01 ×10⁻⁶ cm/s; Papp B→A at 1 h, 5 μM [8]: 1.11 ± 0.02 ×10⁻⁶ cm/s; Papp at 1 h, 5 μM [8]: ~0.6 ×10⁻⁶ cm/s
CCN(CC)C(=S)c1ccc(-c2c3ccc(=[N+](C)C)cc-3[se]c3cc4c(cc23)C(C)(C)CCN4C)s1.[Cl-] [16b, 9-(5-(Diethylcarbamothioyl)thiophen-2-yl) Selenorhodamine]	608	9.78 × 10^4 M^–1 cm^–1	635	0.008 ± 0.001	0.54 ± 0.03	> 55	synergistic effects	some phototoxicity	Fluence after which half of the dye chromophore is lost [10, 14]: ~230 J cm^–2; Increase in uptake in the presence of VER [5]: 1.3- to 2 fold and 2 fold; Surviving fraction of the combination vs single treatments (in words) [9]: statistically significant decrease; Surviving fraction [9]: ≤ 0.20; Dox-only concentration giving the same surviving fraction as the combination [9]: 0.5 µM
tetramethylrosamine [1 (E = O)]	–	–	–	–	–	–	–	–	Transport rate relative to rhodamine 123 (2) or rhodamine 6G (3) [11]: 5- to 10 fold
O[C@@H](COc1cccc2ncccc12)CN1CCN([C@@H]2c3ccccc3[C@@H]3[C@H](c4ccccc42)C3(Cl)Cl)CC1 [compound 24]	–	–	–	–	–	–	–	–	P-gp inhibition (in words) [12]: completely inhibits P-gp
CN1CCC(C)(C)c2cc3c(-c4ccc(C(=S)N5CCCCC5)s4)c4ccc(=[N+](C)C)cc-4[se]c3cc21.[Cl-] [18b, 9-(5-(Piperidylcarbamothioyl)thiophen-2-yl) Selenorhodamine]	608	8.11 × 10^4 M^–1 cm^–1	634	0.008 ± 0.001	0.44 ± 0.03	> 55	synergistic effects	some phototoxicity	Fluence after which half of the dye chromophore is lost [10, 14]: ~230 J cm^–2; Fluence after which half of the dye chromophore is lost ([10]; 500–800 nm light at 50 mW cm^–2, 10% CH3OH in pH 7.4 buffer): ~850 J cm^–2; Increase in uptake in the presence of VER [5]: 1.3- to 2 fold and 2 fold; Papp A→B at 1 h, 5 μM [7]: 0.19 ± 0.05 ×10⁻⁶ cm/s; Papp B→A at 1 h, 5 μM [7]: 2.9 ± 0.3 ×10⁻⁶ cm/s; efflux ratio at 1 h, 5 μM [7]: 15; Papp A→B at 1 h, 5 μM [8]: 0.17 ± 0.02 ×10⁻⁶ cm/s; Papp B→A at 1 h, 5 μM [8]: 0.18 ± 0.01 ×10⁻⁶ cm/s; Papp at 1 h, 5 μM [8]: ~0.2 ×10⁻⁶ cm/s; Surviving fraction of the combination vs single treatments (in words) [9]: statistically significant decrease; Surviving fraction [9]: ≤ 0.20; Dox-only concentration giving the same surviving fraction as the combination [9]: 0.3 µM
CCN(CC)C(=O)c1ccc(-c2c3ccc(=[N+](C)C)cc-3[se]c3cc4c(cc23)C(C)(C)CCN4C)s1.[Cl-] [15b, 9-(5-(Diethylcarbamoyl)thiophen-2-yl) Selenorhodamine]	609	7.18 × 10^4 M^–1 cm^–1	636	0.009 ± 0.001	0.50 ± 0.03	22	No synergy; also recorded: do not show significant synergistic effects	no significant phototoxicity	Uptake relative to the corresponding thioamide derivative [5]: 40–50%; Phototoxicity (in words) [6]: some phototoxicity
C[n+]1c(C=CC=C2N(Cc3ccc(CCl)cc3)c3cc(Cl)c(Cl)cc3N2Cc2ccc(CCl)cc2)oc2ccccc21.[Cl-] [MTG, 2-[3-[5,6-dichloro-1,3-bis[[4-(chloromethyl)phenyl]methyl]-1,3-dihydro-2H-benzimidazol-2-ylidene]-1-propenyl]-3-methylbenzoxazolium chloride]	–	–	–	–	–	–	–	–	Mean bright detail similarity score with MTR [13]: 2.0 ± 0.8
